Experimental data reported in ChEMBL document CHEMBL4033788, “Novel Ligustrazine-Based Analogs of Piperlongumine Potently Suppress Proliferation and Metastasis of Colorectal Cancer Cells in Vitro and in Vivo” (J Med Chem, 2018).
In brackets after ≈: the same amount, converted by molar mass. Activity calls are given as the source filed them. No cut-off for these calls is given here.

Assays:
HCT-116 [1] = experiment: Antiproliferative activity against human HCT116 cells at […] pretreated with GSH for 1 hr measured after 72 hrs by MTT assay relative to control; type: functional
Mus musculus [2] = experiment: Hepatotoxicity in BALB/c nude mouse xenografted with human HCT116 cells at 2.5 to 5 mg/kg, ip administered for 21 consecutive days; type: toxicity, organism-based; settings: in vivo
Summary of the method: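 Male BALB/c nude mice (3−5 weeks) inoculated sc with 1 × 10^7 HCT-116 cells; at tumour volume about 75 mm3 randomized (n = 8 per group) and dosed ip daily at 2.5 or 5 mg/kg for 21 consecutive days. Body weights monitored; liver, kidney, lung and heart inspected for size and morphology at sacrifice.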

Mus musculus [3] = experiment: Toxicity in BALB/c nude mouse xenografted with human HCT116 cells assessed as mortality at 2 to 4 mg/kg, ip administered thrice a week for 6 consecutive weeks; type: organism-based; settings: in vivo
Summary of the method: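 Lung metastasis model: HCT-116 cells in serum-free medium injected into tail vein of BALB/c nude mice, then randomized and given vehicle or compound ip (1, 2 or 4 mg/kg) three times a week. Body weight recorded weekly, survival monitored (n = 6); mice sacrificed after 40 days and lungs examined by H&E histology.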

[4] = Acute toxicity in ICR mouse assessed as survival rate at 200 mg/kg, ip administered for 14 days relative to control; type: organism-based; settings: in vivo
HCT-116 [5] = experiment: Inhibition of TGF-beta1-induced increase in expression levels of MMP-9 protein in human HCT116 cells after 48 hrs by Western blot analysis; type: functional, cell-based
Summary of the method: (§1)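 HCT-116 cells treated with or without TGF-β1 (10 ng/mL) for 48 h, with or without test agent. Lysates (20 μg/lane) run on 7.5% SDS-PAGE and transferred to PVDF. Probed for p-Akt (Ser473), Akt, p-GSK-3β (S9), GSK-3β, E-cadherin, MMP-9 and β-actin, detected by ECL. Densitometry relative to β-actin or total protein. Three independent experiments.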

HCT-116 [6] = experiment: Induction of ROS accumulation in human HCT116 cells up to 3 hrs in presence of GSH by DCFH-DA staining-based fluorescence microscopic analysis; type: functional, cell-based
HCT-116 [7] = experiment: Antiproliferative activity against human HCT116 cells at […] after 72 hrs by MTT assay relative to control; type: functional; settings: HCT-116, 72 h
HCT-116 [8] = experiment: Inhibition of TGF-beta1-induced increase in expression levels of twist protein in human HCT116 cells after 48 hrs by Western blot analysis; type: functional, cell-based
Summary of the method: (§2)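 HCT-116 cells (1 × 10^6/well, plated overnight) were exposed to TGF-β1 (10 ng/mL) for 48 h, with or without test compound; vehicle was 0.1% DMSO. Lysates (20 μg/lane) were run on 7.5% SDS-PAGE and blotted to PVDF, with primary antibody overnight at 4 °C and HRP/ECL detection. Band densities were normalised to β-actin across three independent experiments.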

HCT-116 [9] = experiment: Induction of ROS accumulation in human HCT116 cells up to 3 hrs in presence of GSH by DCFH-DA staining-based fluorescence spectrometric analysis; type: functional, cell-based
HCT-116 [10] = experiment: Inhibition of TGF-beta1-induced increase in expression levels of vimentin protein in human HCT116 cells after 48 hrs by Western blot analysis; type: functional, cell-based; summary of the method: as §2
[11] = target: Glycogen synthase kinase-3 beta (Homo sapiens) (UniProt P49841); experiment: Inhibition of TGF-beta1-induced GSK-3beta phosphorylation in human HCT116 cells after 48 hrs by Western blot analysis; type: cell-based; summary of the method: as §1
HCT-116 [12] = experiment: Antimetastatic activity against human HCT116 cells xenografted in BALB/c nude mouse model assessed as reduction in lung metastatic nodules at 2 to 4 mg/kg, ip administered thrice a week for 6 consecutive weeks by H and E staining-based assay; type: functional, organism-based
Summary of the method: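 BALB/c nude mice received HCT-116 cells into the tail vein, then were randomized and dosed intraperitoneally (1, 2 or 4 mg/kg) three times weekly. Body weight recorded weekly. Lungs sectioned (4 μm), H&E stained, and nodule number and area scored blinded in three sections per mouse. Nodule counts n = 4–6 per group.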

[13] = Aqueous solubility of compound by HPLC analysis; type: physicochemical; settings: water
Summary of the method: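 Compound shaken in pure water or 50 mM phosphate buffer pH 7.4 at 20 °C, then centrifuged. Supernatant assayed by C18 HPLC (acetonitrile–water 60/40, 1.0 mL/min, 254 nm). Triplicate.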

[14] = Thiol reactivity in DMSO assessed as methyl 2-(3-chloro-2-oxo-1-(3-(3,5,6-trimethylpyrazin-2-yl)acryloyl)piperidin-4-ylthio)acetate formation at 5 mg up to 8 hrs in presence of methyl thioglycolate by 1H NMR analysis
[15] = target: T1, Catenin beta-1 (Homo sapiens) (UniProt P35222); experiment: Inhibition of TGF-beta1-regulated decrease in cytoplasmic beta-catenin in human HCT116 cells at 50 nM after 48 hrs by Western blot analysis; type: cell-based
T1 sequence (whole entry): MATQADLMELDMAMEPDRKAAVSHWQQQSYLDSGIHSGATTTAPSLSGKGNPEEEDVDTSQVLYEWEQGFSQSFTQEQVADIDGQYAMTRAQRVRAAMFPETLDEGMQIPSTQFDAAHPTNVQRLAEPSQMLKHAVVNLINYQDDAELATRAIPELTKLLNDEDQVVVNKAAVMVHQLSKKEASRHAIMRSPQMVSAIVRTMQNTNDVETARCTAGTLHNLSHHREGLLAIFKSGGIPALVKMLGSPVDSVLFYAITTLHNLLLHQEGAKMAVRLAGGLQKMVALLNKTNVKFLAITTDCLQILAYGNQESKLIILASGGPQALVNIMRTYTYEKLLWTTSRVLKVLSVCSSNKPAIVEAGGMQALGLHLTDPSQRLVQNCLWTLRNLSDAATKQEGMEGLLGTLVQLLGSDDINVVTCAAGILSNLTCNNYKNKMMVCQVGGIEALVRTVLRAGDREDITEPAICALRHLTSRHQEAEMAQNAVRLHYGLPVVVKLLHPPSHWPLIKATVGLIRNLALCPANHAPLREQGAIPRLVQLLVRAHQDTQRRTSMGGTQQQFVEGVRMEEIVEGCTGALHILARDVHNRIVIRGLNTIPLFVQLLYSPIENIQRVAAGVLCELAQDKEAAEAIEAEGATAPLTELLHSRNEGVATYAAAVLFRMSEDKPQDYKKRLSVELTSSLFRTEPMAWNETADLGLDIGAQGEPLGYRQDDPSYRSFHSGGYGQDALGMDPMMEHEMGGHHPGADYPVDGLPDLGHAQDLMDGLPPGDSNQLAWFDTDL
Summary of the method: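 Cytoplasmic and nuclear β-catenin were measured by Western blot in HCT-116 cells given TGF-β1 (10 ng/mL) for 48 h, with or without compound, against 0.1% DMSO vehicle. Lysates (20 μg/lane) were run on 7.5% gels and transferred to PVDF, with Lamin A among the antibodies used. Blots were read by ECL and densitometry, n = 3 independent experiments.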

HCT-116 [16] = experiment: Inhibition of TGF-beta1-induced increase in expression levels of snail protein in human HCT116 cells at 50 nM after 48 hrs by Western blot analysis; type: functional, cell-based; summary of the method: as §2
HCT-116 [17] = experiment: Inhibition of TGF-beta1-induced increase in expression levels of twist protein in human HCT116 cells at 50 nM after 48 hrs by Western blot analysis; type: functional, cell-based; summary of the method: as §2

Glycogen synthase kinase-3 beta (Homo sapiens), sequence (P49841 whole entry, looked up): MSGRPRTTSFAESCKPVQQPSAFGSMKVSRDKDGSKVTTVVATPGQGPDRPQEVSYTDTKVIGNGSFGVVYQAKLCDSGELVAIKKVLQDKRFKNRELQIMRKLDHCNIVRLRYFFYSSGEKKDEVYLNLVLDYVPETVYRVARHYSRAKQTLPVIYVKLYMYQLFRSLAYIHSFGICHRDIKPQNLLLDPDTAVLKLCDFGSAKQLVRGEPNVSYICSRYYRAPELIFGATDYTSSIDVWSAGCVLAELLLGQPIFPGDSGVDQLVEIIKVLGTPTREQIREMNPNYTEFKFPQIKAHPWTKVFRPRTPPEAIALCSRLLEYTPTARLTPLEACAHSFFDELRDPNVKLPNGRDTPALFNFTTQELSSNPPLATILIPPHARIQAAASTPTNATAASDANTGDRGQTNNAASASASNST

Compound | inhibition at […] (HCT-116 [1]) | Activity (Mus musculus [2]) | Activity (Mus musculus [3]) | survival at 336 h [4] | inhibition (HCT-116 [5]) | Activity (HCT-116 [6]) | inhibition at […] (HCT-116 [7]) | inhibition (HCT-116 [8]) | Activity (HCT-116 [9]) | inhibition (HCT-116 [10]) | inhibition [11] | Activity (HCT-116 [12]) | solubility [13] | Drug metabolism [14] | inhibition [15] | inhibition (HCT-116 [16]) | inhibition (HCT-116 [17])
Cc1nc(C)c(/C=C/C(=O)N2CCC=C(Cl)C2=O)nc1C | 36.1% | Non-Toxic | Non-Toxic | 30% | Dose-dependent effect | inactive | 82.9% | Dose-dependent effect | inactive | Dose-dependent effect | Dose-dependent effect | Active | 22.8 µg/mL (≈ 74.7 µM) | Metabolite detected |  |  | 
COc1cc(/C=C/C(=O)N2CCC=CC2=O)cc(OC)c1OC [PIPLARTINE] |  |  |  |  |  |  |  |  |  |  |  |  |  |  | Active | Active | Active
